# Key:
# Settings in all cases: stereoisomer not certain
# [1] = biological target: T1, UniProt A2ATE5
# T1 sequence (whole entry): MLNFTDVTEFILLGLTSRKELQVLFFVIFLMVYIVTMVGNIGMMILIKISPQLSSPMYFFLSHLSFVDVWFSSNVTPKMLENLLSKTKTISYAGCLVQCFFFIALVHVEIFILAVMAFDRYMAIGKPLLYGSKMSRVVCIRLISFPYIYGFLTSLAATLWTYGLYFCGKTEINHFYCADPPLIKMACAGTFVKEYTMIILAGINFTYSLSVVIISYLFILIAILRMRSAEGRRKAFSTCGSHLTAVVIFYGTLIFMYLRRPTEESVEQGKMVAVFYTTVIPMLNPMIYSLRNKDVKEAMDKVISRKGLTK
# In short: (§1)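 Each receptor–molecule pair is labelled responsive or non-responsive (inactive) according to whether the original authors judged the measured signal statistically different from baseline. The data were taken from the main text and supplementary material of published papers and checked for typos and inconsistencies. Assay methods differed by source, with transient luciferase assays in mammalian cell lines being common.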
# [2] = biological target: T2, UniProt A2AVB0
# T2 sequence (whole entry): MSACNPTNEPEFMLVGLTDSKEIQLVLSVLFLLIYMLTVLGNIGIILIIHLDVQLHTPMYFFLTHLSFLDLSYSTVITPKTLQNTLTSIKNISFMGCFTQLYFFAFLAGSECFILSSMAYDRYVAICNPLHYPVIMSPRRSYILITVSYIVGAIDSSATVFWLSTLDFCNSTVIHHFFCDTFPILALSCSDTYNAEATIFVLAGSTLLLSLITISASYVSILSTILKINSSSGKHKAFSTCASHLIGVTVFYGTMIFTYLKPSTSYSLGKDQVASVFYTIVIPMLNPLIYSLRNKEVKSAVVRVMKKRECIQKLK
# In short: as §1
# [3] = biological target: T3, UniProt A2AVB5
# T3 sequence (whole entry): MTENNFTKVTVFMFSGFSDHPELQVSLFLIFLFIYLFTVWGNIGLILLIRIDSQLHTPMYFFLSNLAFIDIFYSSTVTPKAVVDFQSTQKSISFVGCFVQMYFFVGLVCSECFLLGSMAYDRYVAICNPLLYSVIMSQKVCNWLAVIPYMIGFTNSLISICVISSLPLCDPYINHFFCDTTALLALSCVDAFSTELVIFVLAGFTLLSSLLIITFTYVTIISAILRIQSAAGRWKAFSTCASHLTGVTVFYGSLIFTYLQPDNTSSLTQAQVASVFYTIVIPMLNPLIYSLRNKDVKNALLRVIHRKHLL
# In short: as §1
# [4] = biological target: T4, UniProt B2RVX8
# T4 sequence (whole entry): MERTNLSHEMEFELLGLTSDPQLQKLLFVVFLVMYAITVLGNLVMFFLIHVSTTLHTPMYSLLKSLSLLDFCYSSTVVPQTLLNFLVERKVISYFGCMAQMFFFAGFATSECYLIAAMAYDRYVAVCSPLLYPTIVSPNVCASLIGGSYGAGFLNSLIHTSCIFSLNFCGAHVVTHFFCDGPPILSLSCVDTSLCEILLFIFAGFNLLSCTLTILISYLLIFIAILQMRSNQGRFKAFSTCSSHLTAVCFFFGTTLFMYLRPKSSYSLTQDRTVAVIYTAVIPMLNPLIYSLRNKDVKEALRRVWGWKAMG
# In short: as §1
# [5] = biological target: T5, UniProt E9PVX1
# T5 sequence (whole entry): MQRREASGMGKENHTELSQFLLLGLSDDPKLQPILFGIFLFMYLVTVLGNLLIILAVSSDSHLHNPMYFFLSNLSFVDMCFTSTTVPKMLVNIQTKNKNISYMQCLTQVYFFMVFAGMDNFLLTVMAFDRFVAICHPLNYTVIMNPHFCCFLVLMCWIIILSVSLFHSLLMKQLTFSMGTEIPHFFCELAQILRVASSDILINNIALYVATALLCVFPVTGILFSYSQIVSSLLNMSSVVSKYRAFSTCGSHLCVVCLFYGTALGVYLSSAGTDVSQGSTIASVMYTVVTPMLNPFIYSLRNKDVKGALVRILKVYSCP
# In short: as §1
# [6] = biological target: UniProt A0PK57
# In short: as §1
# [7] = biological target: UniProt A2ASV2
# In short: as §1
# [8] = biological target: UniProt A2AVA9
# In short: as §1
# [9] = biological target: UniProt A2AVC3
# In short: as §1
# [10] = biological target: UniProt E9PXH6
# In short: as §1
# 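Also: active if original authors judged signal statistically different from baseline.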
# Sequence of UniProt A2ASV2 (A2ASV2 as listed by the source): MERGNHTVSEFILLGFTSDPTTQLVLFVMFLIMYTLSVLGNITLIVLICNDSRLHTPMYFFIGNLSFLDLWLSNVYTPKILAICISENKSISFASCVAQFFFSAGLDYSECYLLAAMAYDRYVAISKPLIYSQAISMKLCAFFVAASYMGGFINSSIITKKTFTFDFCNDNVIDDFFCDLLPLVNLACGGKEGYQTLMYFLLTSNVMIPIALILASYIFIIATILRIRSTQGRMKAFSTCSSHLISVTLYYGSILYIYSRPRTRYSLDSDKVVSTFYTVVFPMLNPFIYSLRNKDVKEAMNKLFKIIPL
# Sequence of UniProt A2AVC3 (A2AVC3 as listed by the source): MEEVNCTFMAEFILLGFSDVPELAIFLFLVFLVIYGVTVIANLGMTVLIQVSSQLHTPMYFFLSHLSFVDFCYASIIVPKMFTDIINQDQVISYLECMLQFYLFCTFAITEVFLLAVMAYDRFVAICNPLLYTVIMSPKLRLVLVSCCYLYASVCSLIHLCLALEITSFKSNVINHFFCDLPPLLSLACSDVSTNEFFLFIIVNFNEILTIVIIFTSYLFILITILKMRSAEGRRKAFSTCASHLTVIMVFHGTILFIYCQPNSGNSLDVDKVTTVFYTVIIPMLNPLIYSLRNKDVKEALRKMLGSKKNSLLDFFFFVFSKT
# Sequence of UniProt E9PXH6 (E9PXH6 as listed by the source): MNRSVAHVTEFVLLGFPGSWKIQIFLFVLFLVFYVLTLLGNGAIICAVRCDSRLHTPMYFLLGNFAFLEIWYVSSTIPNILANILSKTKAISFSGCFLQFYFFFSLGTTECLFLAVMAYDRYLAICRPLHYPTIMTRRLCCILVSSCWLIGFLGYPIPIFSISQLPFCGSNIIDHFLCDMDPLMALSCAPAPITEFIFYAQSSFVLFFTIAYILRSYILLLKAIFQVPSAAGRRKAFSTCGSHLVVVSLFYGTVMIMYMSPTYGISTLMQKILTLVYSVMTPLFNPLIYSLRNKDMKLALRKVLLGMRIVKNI
# Sequence of UniProt A2AVA9 (A2AVA9 as listed by the source): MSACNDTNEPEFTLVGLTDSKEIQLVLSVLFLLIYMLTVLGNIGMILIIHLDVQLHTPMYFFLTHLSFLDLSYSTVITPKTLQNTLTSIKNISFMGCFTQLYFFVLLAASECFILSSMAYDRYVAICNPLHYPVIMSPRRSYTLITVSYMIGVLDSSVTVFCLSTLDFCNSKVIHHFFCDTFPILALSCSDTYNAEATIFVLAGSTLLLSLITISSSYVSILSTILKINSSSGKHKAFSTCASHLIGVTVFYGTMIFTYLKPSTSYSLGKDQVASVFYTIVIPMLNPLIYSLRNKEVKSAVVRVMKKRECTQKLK
# Sequence of UniProt A0PK57 (A0PK57 as listed by the source): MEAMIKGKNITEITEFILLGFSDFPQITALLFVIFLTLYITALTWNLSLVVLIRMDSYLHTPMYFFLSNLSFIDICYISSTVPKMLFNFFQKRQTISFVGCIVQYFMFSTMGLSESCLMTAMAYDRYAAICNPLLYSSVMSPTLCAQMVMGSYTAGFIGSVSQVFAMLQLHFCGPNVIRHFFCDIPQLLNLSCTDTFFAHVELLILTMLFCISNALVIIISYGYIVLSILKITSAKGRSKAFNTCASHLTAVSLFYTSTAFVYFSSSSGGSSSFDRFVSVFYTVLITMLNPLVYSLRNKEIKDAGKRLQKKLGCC
SMILES,odorant receptor agonist call [1],odorant receptor agonist call [2],odorant receptor agonist call [3],odorant receptor agonist call [4],odorant receptor agonist call [5],odorant receptor agonist call [6],odorant receptor agonist call [7],odorant receptor agonist call [8],odorant receptor agonist call [9],odorant receptor agonist call [10]
CC(=O)OCc1ccccc1,inactive,inactive,inactive,inactive,inactive,–,–,–,–,–
O=C1Cc2ccccc2O1,inactive,inactive,inactive,inactive,inactive,–,–,–,–,–
CCCCCCOC(C)=O,inactive,inactive,inactive,inactive,inactive,–,–,–,–,–
CC1CCCCCCCCCCCCC(=O)C1 (stereo unspecified),–,–,–,–,–,inactive,–,–,–,–
CCCCCC=O,inactive,inactive,inactive,inactive,inactive,–,–,–,–,–
O=c1ccc2ccccc2o1,–,–,active,inactive,–,–,active,active,inactive,active
CC(=O)OCC=C(C)C,inactive,inactive,inactive,inactive,inactive,–,–,–,–,–
O=C(c1ccccc1)c1ccccc1,inactive,inactive,inactive,inactive,inactive,–,–,–,–,–
C=CCOC(=O)CCCCCC,inactive,inactive,inactive,inactive,inactive,–,–,–,–,–
CCCCC(=O)CC,inactive,inactive,inactive,inactive,inactive,–,–,–,–,–
CCCCCCCC(C)=O,inactive,inactive,inactive,inactive,inactive,–,–,–,–,–
COc1cc(C(=O)O)ccc1O,inactive,inactive,inactive,inactive,inactive,–,–,–,–,–
O=C1CCOc2ccccc21,inactive,inactive,active,inactive,inactive,–,inactive,active,inactive,active
C=C(C)C1CCC(C)C(=O)C1 (stereo unspecified),inactive,inactive,inactive,inactive,inactive,–,–,–,–,–
CCCCCCCCCCO,inactive,inactive,inactive,inactive,inactive,–,–,–,–,–
CCCCCC1=C(C)CCC1=O,inactive,inactive,inactive,active,inactive,–,–,–,–,–
CC(C)=CCCC(C)CCO (stereo unspecified),inactive,inactive,inactive,inactive,inactive,–,–,–,–,–
CCCCCCC(C)=O,inactive,inactive,inactive,inactive,inactive,–,–,–,–,–
CCCCC(C)=O,inactive,inactive,inactive,inactive,inactive,–,–,–,–,–
CC(C)=CCCC(C)=CCO,inactive,inactive,inactive,inactive,inactive,–,–,–,–,–
